ChEMBL document CHEMBL4118191, “Novel oxazolxanthone derivatives as a new type of α-glucosidase inhibitor: synthesis, activities, inhibitory modes and synergetic effect” (Bioorg Med Chem, 2018)
Active and inactive are the calls of the source. No cut-off for these calls is given here.

Assays:
[1] = tested on: Saccharomyces cerevisiae; test: (§1) Synergistic inhibition of Saccharomyces cerevisiae alpha-glucosidase at 1:1 molar ratio of compound to 5-methoxy-2-(4-methoxyphenyl)-6H-xantheno [4, 3-d] oxazol-6-one using PNP glycoside as substrate preincubated for 30 mins followed by substrate addition measured after 60 secs by spectrophotometric method relative to control
Procedure, shortened: (§2)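 Single-point inhibition of yeast α-glucosidase, tested individually and as a 1:1 molar mixture at a fixed total concentration of 2. Inhibitor and enzyme were pre-incubated 30 min at 37 °C, then substrate was added. The reaction ran 60 s at 37 °C with absorbance read at 400 nm. Percent inhibition is relative to control.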

[2] = tested on: Saccharomyces cerevisiae; test: as §1, with “compound alone” for “control”; procedure, shortened: as §2
[3] = Inhibition of Saccharomyces cerevisiae alpha-glucosidase using PNP glycoside as substrate preincubated for 30 mins followed by substrate addition measured after 60 secs by spectrophotometric method
Procedure, shortened: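 Yeast α-glucosidase was pre-incubated with inhibitor for 30 min at 37 °C before substrate addition. The reaction ran 60 s at 37 °C and was read by absorbance at 400 nm. Five inhibitor concentrations were bracketed around a first-round IC50 estimate, each in triplicate, and mean values were taken.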

[4] = as §1, with “4:6” for “1:1”, “method” for “method relative to control”
Procedure, shortened: (§3)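 Yeast α-glucosidase IC50 was determined for the two-inhibitor mixture at a 4:6 molar ratio and for each inhibitor alone. Pre-incubation was 30 min at 37 °C, followed by a 60 s reaction at 37 °C read at 400 nm. Five concentrations were run in triplicate and means taken. Ratios compare single-compound IC50 with mixture IC50.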

[5] = Non-competitive inhibition of Saccharomyces cerevisiae alpha-glucosidase using varying levels of PNP glycoside as substrate preincubated for 30 mins followed by substrate addition measured after 60 secs by Lineweaver-Burk plot analysis
Procedure, shortened: (§4)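 Mode of inhibition came from Lineweaver–Burk double-reciprocal plots. At each fixed inhibitor concentration, yeast α-glucosidase activity was measured over varying PNP glycoside concentrations. Enzyme–inhibitor mixtures were in 50 mM phosphate buffer, pH 6.8, with 5% v/v DMSO, and were pre-incubated 30 min at 37 °C before substrate addition. The reaction ran 60 s at 37 °C and was read at 400 nm.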

[6] = tested on: Saccharomyces cerevisiae; test: Ratio of compound alone IC50 to compound IC50 in presence of 5-methoxy-2-(4-methoxyphenyl)-6H-xantheno [4, 3-d] oxazol-6-one for Saccharomyces cerevisiae alpha-glucosidase; procedure, shortened: as §3
[7] = tested on: Saccharomyces cerevisiae; test: Inhibition of Saccharomyces cerevisiae alpha-glucosidase at 2 uM using PNP glycoside as substrate preincubated for 30 mins followed by substrate addition measured after 60 secs by spectrophotometric method relative to control; procedure, shortened: as §2
[8] = Solubility of the compound; format: physicochemical
[9] = tested on: Saccharomyces cerevisiae; test: Competitive inhibition of Saccharomyces cerevisiae alpha-glucosidase at 50 to 60 uM using varying levels of PNP glycoside as substrate preincubated for 30 mins followed by substrate addition measured after 60 secs by Lineweaver-Burk plot analysis; procedure, shortened: as §4
[10] = tested on: Saccharomyces cerevisiae; test: as §1, with “5-hydroxy-2-(4-methoxyphenyl)-6H-xantheno” for “5-methoxy-2-(4-methoxyphenyl)-6H-xantheno”, “compound alone” for “control”; procedure, shortened: as §2
[11] = tested on: Saccharomyces cerevisiae; test: as §1, with “5-hydroxy-2-(4-methoxyphenyl)-6H-xantheno” for “5-methoxy-2-(4-methoxyphenyl)-6H-xantheno”; procedure, shortened: as §2
[12] = tested on: Saccharomyces cerevisiae; test: Ratio of IC50 for synergistic inhibition of Saccharomyces cerevisiae alpha-glucosidase assessed as 5-hydroxy-2-(4-methoxyphenyl)-6H-xantheno [4, 3-d] oxazol-6-one IC50 to IC50 for Saccharomyces cerevisiae alpha-glucosidase; procedure, shortened: as §3

Structure (SMILES)	IC50 [3] [µM]	also measured
COc1ccc(-c2nc3c(cc(O)c4c(=O)c5ccccc5oc43)o2)cc1	7.1	inhibition [1]: 41.9%; fold change (FC) [2]: 2; IC50 [4]: 1900 nM; Ki [5]: 5.3 µM; Ratio IC50 [6]: 3.5; inhibition [7]: 21.7%
O=c1c2ccccc2oc2c1c(O)cc1oc(-c3ccc([N+](=O)[O-])cc3)nc12	24.5	
COc1cc2oc(-c3ccccc3)nc2c2oc3ccccc3c(=O)c12	19.6	solubility [8]: Soluble
OC[C@H]1NC[C@H](O)[C@@H](O)[C@@H]1O [DUVOGLUSTAT]	60.3	
O=c1c2ccccc2oc2c1c(O)cc1oc(-c3cccc(F)c3)nc12	8.9	
O=c1c2ccccc2oc2c1c(O)cc1oc(C3CCCCC3)nc12	38.5	
Nc1ccc(-c2nc3c(cc(O)c4c(=O)c5ccccc5oc43)o2)cc1	8.3	
COc1cc2oc(-c3ccc(Cl)cc3)nc2c2oc3ccccc3c(=O)c12	9.9	solubility [8]: Soluble
Nc1c(O)cc(O)c2c(=O)c3ccccc3oc12	127	
O=c1c2ccccc2oc2c1c(O)cc1oc(-c3ccccc3F)nc12	8.4	
Cc1nc2c(cc(O)c3c(=O)c4ccccc4oc32)o1	64.4	inhibition [9]: Active
O=c1c2ccccc2oc2cc(O)cc(O)c12	186	
O=c1c2ccccc2oc2c1c(O)cc1oc(-c3ccc(C(F)(F)F)cc3)nc12	26.9	
O=c1c2ccccc2oc2c1c(O)cc1oc(-c3ccc(Cl)cc3)nc12	8.8	
O=c1c2ccccc2oc2c([N+](=O)[O-])c(O)cc(O)c12	286	
Cc1ccc(-c2nc3c(cc(O)c4c(=O)c5ccccc5oc43)o2)cc1	19.1	
O=c1c2ccccc2oc2c1c(O)cc1oc(-c3ccc(F)cc3)nc12	6.7	
O=c1c2ccccc2oc2c1c(O)cc1oc(-c3ccc(Br)cc3)nc12	11	
O=c1c2ccccc2oc2c1c(O)cc1oc(-c3ccc(O)cc3)nc12	7.3	
O=c1c2ccccc2oc2c1c(O)cc1oc(-c3c(F)cc(F)cc3F)nc12	6.3	Ki [5]: 6.8 µM
O=c1c2ccccc2oc2c1c(O)cc1oc(-c3ccccc3)nc12	18.3	
COc1ccc(-c2nc3c(cc(OC)c4c(=O)c5ccccc5oc43)o2)cc1	8.6	fold change (FC) [10]: 2; inhibition [11]: 41.9%; solubility [8]: Soluble; Ki [5]: 7.4 µM; Ratio IC50 [12]: 4; inhibition [7]: 20.3%
